Laboratory results as given in ChEMBL document CHEMBL1152488, “Synthesis and evaluation of pyrido[1,2-a]pyrimidines as inhibitors of nitric oxide synthases” (Eur J Med Chem, 2009).

Tests used:
[1] = test system: RAW264.7; assay: Cytotoxicity against mouse RAW264.7 cells at 100 uM; format: cell-based; settings: raw264.7, 100 µM
[2] = target: T1, Nitric oxide synthase 3 (Bos taurus) (UniProt P29473); assay: Inhibition of bovine eNOS expressed in insect Sf9 cells assessed as residual activity at 100 uM by Griess assay relative to control
T1 sequence (whole entry): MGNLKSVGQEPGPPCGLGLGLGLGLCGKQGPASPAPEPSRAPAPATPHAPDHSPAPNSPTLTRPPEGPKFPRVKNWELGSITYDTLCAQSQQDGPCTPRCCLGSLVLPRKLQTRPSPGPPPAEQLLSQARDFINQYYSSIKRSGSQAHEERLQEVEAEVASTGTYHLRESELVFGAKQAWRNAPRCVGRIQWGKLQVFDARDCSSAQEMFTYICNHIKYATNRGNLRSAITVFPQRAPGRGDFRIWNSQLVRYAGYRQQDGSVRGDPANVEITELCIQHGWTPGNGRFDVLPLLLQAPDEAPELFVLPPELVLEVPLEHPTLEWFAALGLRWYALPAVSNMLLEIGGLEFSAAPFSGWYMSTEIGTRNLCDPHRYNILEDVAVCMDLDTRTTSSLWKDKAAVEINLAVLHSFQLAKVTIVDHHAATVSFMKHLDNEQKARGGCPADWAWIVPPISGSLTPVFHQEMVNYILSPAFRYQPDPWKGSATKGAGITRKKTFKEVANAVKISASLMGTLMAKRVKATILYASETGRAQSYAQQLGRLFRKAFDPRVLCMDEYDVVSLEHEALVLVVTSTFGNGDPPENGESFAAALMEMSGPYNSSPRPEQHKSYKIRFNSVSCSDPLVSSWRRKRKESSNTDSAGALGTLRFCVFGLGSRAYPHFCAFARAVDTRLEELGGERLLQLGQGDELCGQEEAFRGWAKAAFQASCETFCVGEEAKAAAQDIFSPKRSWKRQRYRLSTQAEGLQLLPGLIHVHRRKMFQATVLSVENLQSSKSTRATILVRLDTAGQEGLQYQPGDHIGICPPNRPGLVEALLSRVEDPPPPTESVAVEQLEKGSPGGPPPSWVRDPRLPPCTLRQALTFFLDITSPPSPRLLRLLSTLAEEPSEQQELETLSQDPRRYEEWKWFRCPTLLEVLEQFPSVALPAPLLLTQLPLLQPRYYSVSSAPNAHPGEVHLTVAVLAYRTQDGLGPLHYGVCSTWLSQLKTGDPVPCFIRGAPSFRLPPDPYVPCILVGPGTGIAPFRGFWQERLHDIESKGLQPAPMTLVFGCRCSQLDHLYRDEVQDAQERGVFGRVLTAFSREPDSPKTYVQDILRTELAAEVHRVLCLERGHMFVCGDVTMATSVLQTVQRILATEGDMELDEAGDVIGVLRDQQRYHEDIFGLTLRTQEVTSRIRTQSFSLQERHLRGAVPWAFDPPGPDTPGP
Procedure, shortened: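 Bovine eNOS from Sf9 cells. Reaction: triethanolamine buffer pH 7.5, 0.5 mM Ca2+, 10 µg/ml CaM, 10 µM H4B, FAD, FMN, 0.5 mM NADPH, 1 mM L-arginine, with 100 µM compound, 20 min at 37 °C. After NADPH removal by LDH/pyruvate, nitrite measured by Griess at 543 nm. Expressed as % residual activity versus 1% DMSO control, 5 experiments.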

[3] = target: T2, Nitric oxide synthase, inducible (Mus musculus) (UniProt P29477); assay: Inhibition of mouse recombinant iNOS expressed in Escherichia coli assessed as NADPH consumption at 100 uM after 2 mins by spectrophotometry
T2 sequence (whole entry): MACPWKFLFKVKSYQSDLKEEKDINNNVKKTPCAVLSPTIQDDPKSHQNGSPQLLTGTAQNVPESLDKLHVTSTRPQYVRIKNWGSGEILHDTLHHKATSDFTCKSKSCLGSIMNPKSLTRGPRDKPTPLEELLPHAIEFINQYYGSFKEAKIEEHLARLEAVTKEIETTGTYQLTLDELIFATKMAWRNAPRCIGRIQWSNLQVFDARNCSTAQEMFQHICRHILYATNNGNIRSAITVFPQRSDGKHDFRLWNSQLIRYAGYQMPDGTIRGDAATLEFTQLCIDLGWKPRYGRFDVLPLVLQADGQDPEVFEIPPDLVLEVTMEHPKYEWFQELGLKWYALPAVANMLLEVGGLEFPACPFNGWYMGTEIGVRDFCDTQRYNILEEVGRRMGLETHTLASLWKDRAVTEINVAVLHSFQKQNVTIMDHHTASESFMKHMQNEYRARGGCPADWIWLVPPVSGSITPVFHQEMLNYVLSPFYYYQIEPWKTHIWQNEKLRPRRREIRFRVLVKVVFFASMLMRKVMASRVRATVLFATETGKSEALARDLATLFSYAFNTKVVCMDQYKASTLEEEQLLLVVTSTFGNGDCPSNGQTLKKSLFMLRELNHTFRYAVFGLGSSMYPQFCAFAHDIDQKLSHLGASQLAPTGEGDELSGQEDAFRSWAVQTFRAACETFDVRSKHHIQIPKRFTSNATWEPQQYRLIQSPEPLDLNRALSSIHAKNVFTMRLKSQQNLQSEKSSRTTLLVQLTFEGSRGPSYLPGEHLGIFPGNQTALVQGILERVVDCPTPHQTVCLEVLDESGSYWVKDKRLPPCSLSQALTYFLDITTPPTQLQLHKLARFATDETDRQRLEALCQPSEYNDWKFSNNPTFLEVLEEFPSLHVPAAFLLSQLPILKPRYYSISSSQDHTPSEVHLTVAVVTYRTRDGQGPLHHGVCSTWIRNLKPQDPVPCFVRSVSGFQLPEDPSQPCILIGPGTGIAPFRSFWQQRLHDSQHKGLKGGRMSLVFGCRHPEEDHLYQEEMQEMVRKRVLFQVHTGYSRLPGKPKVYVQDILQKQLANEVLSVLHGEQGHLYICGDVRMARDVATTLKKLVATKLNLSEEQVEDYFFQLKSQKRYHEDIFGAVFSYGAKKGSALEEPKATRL
Procedure, shortened: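 Murine iNOS from E. coli (15–50 nM final) in 50 mM Hepes pH 7.4 with 5 mM DTT, 100 µM CaCl2, 200 µM NADPH, 10 µM H4B, 100 µM L-arginine and 100 µM compound. Cofactors and compound preincubated 2 min at 37 °C, enzyme added, and A340 followed for 3 min (ε 6.2 mM-1 cm-1). Given as % of 1% DMSO control NADPH oxidase rate.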

[4] = target: Nitric oxide synthase 1 (Rattus norvegicus) (UniProt P29476); assay: Inhibition of rat recombinant nNOS expressed in Saccharomyces cerevisiae assessed as conversion of [gamma-14C]L-arginine to [14C]L-citrulline at 100 uM by radioactive assay relative to control; set-up: scale not given: the % may be the effect or the level left
Procedure, shortened: (§1)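 Purified enzymes: rat nNOS from S. cerevisiae, murine iNOS and bovine eNOS from E. coli. Reaction 5 min at 37 °C in 50 mM Hepes pH 7.4 with DTT, 1 mM NADPH, H4B, FAD, FMN, [14C]L-arginine (2.5 µM L-arginine) and 100 µM compound in 1% DMSO. nNOS/eNOS also got 1 mM CaCl2 and CaM, which iNOS lacked. [14C]citrulline isolated on Dowex and counted by scintillation; % of DMSO control, n=3.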

[5] = target: T2, Nitric oxide synthase, inducible (Mus musculus); assay: Inhibition of mouse recombinant iNOS expressed in Escherichia coli assessed as conversion of [gamma-14C]L-arginine to [14C]L-citrulline at 100 uM by radioactive assay relative to control; set-up: scale not given: the % may be the effect or the level left; procedure, shortened: as §1
[6] = target: T1, Nitric oxide synthase 3 (Bos taurus); assay: Inhibition of bovine recombinant eNOS expressed in Escherichia coli assessed as conversion of [gamma-14C]L-arginine to [14C]L-citrulline at 100 uM by radioactive assay relative to control; set-up: scale not given: the % may be the effect or the level left; procedure, shortened: as §1
[7] = target: T2, Nitric oxide synthase, inducible (Mus musculus); assay: Inhibition of iNOS in LPS and IFN-gamma-stimulated mouse RAW264.7 cells assessed as inhibition of nitrite accumulation at 100 uM after 15 hrs by Griess assay; format: cell-based
Procedure, shortened: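 RAW 264.7 macrophages seeded at 100,000 cells/well in RPMI 1640 with 5% FCS and grown 24 h. Stimulated with 40 U/ml γ-IFN and 50 ng/ml LPS, with compound at 100 µM in 1% DMSO, for 15 h at 37 °C. Supernatant nitrite measured with Griess reagent at 550 nm against an NaNO2 calibration; 6–8 determinations.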

[8] = target: T2, Nitric oxide synthase, inducible (Mus musculus); assay: Inhibition of mouse iNOS expressed in insect Sf9 cells assessed as residual activity at 100 uM by Griess assay relative to control
Procedure, shortened: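 Murine iNOS produced in Sf9 insect cells. Buffer: 50 mM triethanolamine pH 7.5, 1 mM CHAPS, 10 mM 2-mercaptoethanol, 0.5 mM EDTA. Additions: 1 mM Mg2+, 5 µM FAD, 5 µM FMN, 0.5 mM NADPH, 10 µM H4B, 10 µg/ml CaM, 1 mM L-arginine. Compound at 100 µM final, 37 °C for 20 min. NADPH removed with LDH/pyruvate, then Griess read at 543 nm. Values are % of 1% DMSO control, 5 experiments.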

[9] = target: Nitric oxide synthase, inducible (Homo sapiens) (UniProt P35228); assay: Inhibition of human iNOS expressed in insect Sf9 cells assessed as residual activity at 100 uM by Griess assay relative to control
Procedure, shortened: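 Human iNOS made in Sf9 cells, incubated at 37 °C for 20 min in 50 mM triethanolamine pH 7.5 with 1 mM Mg2+, FAD/FMN 5 µM each, 0.5 mM NADPH, 10 µM H4B, CaM and 1 mM L-arginine. Compound 100 µM final. NADPH cleared with lactate dehydrogenase/pyruvate before Griess reaction (543 nm). Residual activity relative to 1% DMSO control; mean of 5 experiments.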

[10] = Lipophilicity, log D at pH 7.4 by HPLC method; settings: buffer
[11] = target: T3, Nitric oxide synthase 3 (Homo sapiens) (UniProt P29474); assay: Inhibition of human eNOS assessed as residual activity at 100 uM by Griess assay relative to control
T3 sequence (whole entry): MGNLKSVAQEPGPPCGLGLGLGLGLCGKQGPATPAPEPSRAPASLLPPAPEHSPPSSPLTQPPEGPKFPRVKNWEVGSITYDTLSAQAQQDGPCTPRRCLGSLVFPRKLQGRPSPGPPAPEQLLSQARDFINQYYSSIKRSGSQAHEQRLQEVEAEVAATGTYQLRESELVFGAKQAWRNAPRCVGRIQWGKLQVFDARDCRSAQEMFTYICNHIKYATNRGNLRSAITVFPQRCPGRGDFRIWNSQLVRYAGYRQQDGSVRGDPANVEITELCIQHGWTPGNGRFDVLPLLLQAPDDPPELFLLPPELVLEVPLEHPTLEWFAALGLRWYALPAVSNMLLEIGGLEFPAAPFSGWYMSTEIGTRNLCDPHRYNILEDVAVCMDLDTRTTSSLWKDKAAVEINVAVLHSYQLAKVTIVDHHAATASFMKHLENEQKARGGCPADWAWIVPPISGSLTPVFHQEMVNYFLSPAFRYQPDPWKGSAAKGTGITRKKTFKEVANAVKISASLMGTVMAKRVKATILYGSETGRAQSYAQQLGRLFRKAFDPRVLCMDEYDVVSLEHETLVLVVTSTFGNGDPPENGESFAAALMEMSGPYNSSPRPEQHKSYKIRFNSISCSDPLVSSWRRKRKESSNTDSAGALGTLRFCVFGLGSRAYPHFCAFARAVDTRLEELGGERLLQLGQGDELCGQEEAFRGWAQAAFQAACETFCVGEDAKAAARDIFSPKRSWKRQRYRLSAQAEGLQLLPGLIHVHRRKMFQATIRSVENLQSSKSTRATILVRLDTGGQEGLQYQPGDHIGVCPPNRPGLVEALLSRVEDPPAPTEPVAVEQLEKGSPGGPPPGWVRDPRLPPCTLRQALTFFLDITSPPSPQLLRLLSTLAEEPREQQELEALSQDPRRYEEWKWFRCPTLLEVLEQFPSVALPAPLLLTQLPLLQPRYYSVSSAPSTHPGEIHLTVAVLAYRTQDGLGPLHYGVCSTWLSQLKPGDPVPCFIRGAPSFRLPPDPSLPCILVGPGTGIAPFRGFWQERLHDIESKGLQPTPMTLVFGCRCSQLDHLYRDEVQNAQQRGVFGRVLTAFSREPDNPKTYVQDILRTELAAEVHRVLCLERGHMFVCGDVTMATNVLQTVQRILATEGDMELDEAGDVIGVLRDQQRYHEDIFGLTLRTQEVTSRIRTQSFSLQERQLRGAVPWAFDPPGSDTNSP
Procedure, shortened: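 Human eNOS expressed in Pichia pastoris. Incubated 20 min at 37 °C in triethanolamine pH 7.5 with 0.5 mM Ca2+, CaM, H4B 10 µM, FAD/FMN 5 µM, NADPH 0.5 mM, L-arginine 1 mM and compound at 100 µM final. Nitrite read by Griess (543 nm) after LDH/pyruvate NADPH removal; % of 1% DMSO control from 5 experiments.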

Sequence of Nitric oxide synthase 1 (Rattus norvegicus) (P29476 whole entry): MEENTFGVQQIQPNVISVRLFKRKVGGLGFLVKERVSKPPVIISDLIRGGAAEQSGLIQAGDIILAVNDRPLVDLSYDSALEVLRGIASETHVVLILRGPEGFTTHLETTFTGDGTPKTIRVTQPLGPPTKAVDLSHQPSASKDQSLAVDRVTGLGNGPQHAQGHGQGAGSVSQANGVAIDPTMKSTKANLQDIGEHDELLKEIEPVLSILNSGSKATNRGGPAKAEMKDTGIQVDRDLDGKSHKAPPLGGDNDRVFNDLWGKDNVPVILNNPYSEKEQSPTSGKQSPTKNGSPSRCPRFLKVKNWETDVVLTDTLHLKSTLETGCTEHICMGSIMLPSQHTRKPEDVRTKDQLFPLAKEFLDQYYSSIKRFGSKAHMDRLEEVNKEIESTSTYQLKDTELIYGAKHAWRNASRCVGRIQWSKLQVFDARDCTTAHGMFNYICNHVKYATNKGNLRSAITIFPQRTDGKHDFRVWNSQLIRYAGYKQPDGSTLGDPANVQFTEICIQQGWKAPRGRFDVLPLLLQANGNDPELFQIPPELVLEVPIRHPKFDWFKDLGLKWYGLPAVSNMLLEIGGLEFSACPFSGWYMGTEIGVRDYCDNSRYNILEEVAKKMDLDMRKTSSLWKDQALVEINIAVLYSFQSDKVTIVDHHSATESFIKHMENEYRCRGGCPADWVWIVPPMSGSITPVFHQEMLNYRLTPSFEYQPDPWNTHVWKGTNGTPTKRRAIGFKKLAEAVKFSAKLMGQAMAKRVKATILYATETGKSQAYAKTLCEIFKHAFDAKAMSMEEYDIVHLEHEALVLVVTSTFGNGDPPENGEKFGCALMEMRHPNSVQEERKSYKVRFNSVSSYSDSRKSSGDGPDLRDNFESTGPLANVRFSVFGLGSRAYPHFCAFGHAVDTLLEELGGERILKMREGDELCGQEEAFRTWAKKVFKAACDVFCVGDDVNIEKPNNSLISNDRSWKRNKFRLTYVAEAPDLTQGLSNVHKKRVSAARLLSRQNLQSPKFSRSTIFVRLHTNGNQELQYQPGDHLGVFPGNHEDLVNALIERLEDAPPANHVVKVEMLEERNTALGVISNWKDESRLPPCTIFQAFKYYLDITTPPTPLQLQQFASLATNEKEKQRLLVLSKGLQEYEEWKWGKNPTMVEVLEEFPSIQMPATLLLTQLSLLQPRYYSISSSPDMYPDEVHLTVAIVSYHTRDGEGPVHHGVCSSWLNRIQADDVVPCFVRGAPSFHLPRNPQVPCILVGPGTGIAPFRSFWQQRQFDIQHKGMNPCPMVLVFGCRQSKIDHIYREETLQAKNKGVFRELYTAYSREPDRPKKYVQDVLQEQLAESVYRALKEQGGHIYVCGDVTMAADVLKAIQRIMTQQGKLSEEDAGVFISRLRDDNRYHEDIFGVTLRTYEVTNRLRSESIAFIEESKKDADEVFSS
Sequence of Nitric oxide synthase, inducible (Homo sapiens) (P35228 whole entry): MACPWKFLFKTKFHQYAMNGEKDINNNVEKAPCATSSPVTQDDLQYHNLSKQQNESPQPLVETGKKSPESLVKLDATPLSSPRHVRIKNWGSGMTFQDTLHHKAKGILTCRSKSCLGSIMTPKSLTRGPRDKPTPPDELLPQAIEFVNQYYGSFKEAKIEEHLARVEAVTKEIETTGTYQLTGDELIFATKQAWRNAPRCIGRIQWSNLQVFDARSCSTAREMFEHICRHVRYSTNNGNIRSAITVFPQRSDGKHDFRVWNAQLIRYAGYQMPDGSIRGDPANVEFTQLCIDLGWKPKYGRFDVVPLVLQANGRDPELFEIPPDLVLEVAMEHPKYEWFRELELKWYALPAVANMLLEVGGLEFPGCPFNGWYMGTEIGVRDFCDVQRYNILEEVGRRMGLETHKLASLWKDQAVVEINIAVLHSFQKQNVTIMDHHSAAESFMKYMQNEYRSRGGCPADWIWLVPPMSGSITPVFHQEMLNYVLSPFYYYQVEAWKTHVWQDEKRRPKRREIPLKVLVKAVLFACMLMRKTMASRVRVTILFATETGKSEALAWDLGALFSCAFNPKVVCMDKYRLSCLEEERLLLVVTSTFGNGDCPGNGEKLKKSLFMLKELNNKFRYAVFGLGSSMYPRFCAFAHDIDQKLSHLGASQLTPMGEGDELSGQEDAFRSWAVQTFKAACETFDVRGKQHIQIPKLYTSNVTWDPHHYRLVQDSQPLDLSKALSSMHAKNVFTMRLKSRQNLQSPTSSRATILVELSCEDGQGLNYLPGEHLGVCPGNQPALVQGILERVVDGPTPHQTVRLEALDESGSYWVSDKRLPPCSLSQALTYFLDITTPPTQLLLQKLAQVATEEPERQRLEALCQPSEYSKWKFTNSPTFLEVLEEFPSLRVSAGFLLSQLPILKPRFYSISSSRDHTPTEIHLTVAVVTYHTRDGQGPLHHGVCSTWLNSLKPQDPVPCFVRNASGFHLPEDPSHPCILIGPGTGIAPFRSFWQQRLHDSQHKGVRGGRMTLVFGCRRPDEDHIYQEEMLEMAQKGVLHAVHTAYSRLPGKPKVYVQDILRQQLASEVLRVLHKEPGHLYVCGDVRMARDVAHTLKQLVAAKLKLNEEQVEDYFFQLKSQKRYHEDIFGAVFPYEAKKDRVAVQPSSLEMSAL

Row | SMILES | Activity [1] | Activity [2] | Remaining NADPH oxidation rate (% of DMSO control) [3] | Activity [4] | Activity [5] | Activity [6] | inhibition [7] | Activity [8] | Activity [9] | logD [10] | Activity [11]
1 | Cc1ccc(C(=O)C2CN=C3C=CC=CN3C2)cc1.[O-][Cl+3]([O-])([O-])O (stereo unspecified) | Non-toxic | 94% | 91% | 92% | 100% | 100% | 60% | 86% | – | – | –
2 | COc1ccc(C(=O)C2CN=C3C(C)=CC=CN3C2)cc1OC (stereo unspecified) | Non-toxic | 95% | 89% | 48% | 96% | 94% | 67% | 102% | – | – | –
3 | CC1=CC=CC2=NCC(C(=O)c3ccc(-c4ccc(Br)cc4)cc3)CN12.[O-][Cl+3]([O-])([O-])O (stereo unspecified) | Non-toxic | – | – | – | – | – | 98% | – | 106% | 2.8 | 84%
